Reference: ChEMBL document CHEMBL1150782, “Strong and selective inhibitors of hepatitis B virus replication among novel N4-hydroxy- and 5-methyl-beta-L-deoxycytidine analogues” (Antimicrob Agents Chemother, 2007)

Experiments:
[1] = Cytotoxicity against human HepG2 cells after 3 days by MTT assay; assay type: cell-based
How it was run: (§1)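 HL-60 cells in RPMI or HepG2 cells in DMEM, seeded at 50,000 per well. Exposed for 3 days to varying compound concentrations at 37°C under humidified 5% CO2. Growth read by MTT reduction to formazan. CC50 is the concentration inhibiting growth by 50%; mean ± SD of at least three independent experiments.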

[2] = test system: Hepatitis B virus; test: Antiviral activity against HBV in HepG2.2.15 cells assessed as decrease in extracellular viral DNA level by RT-PCR; assay type: functional, organism-based; conditions: HepG2 2.2.15
How it was run: (§2)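 HepG2.2.15 (HBV-transfected) cells, ~10^5 per well in DMEM with 10% FBS; compound added at various concentrations with daily medium changes. Supernatants taken at day 3, 6 or 9, cleared, proteinase K digested, and HBV DNA amplified by PCR with subgenomic primers. Products run on 1% agarose, ethidium stained and imaged, calibrated against cloned HBV genome dilutions. EC50 taken from dose-response curves as 50% reduction of medium HBV DNA.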

[3] = test system: Hepatitis B virus; test: Antiviral activity against HBV in HepG2.2.15 cells assessed as decrease in extracellular viral DNA level at 0.3 uM by PCR; assay type: functional, organism-based; conditions: HepG2 2.2.15, TDE = time-dependent effect; how it was run: as §2
[4] = Cytotoxicity against human HL60 cells after 3 days by MTT assay; assay type: cell-based; conditions: HL-60 cells; how it was run: as §1
[5] = test system: Hepatitis B virus; test: Antiviral activity against HBV in HepG2.2.15 cells assessed as decrease in extracellular viral DNA level at 0.5 uM by PCR; assay type: functional, organism-based; conditions: HepG2 2.2.15, TDE = time-dependent effect; how it was run: as §2
[6] = Cytotoxicity against human CEM cells; assay type: cell-based; conditions: CCRF-CEM cells
[7] = test system: Hepatitis B virus; test: Antiviral activity against HBV in HepG2.2.15 cells assessed as decrease in extracellular viral DNA level at 0.1 uM by PCR; assay type: functional, organism-based; conditions: HepG2 2.2.15, TDE = time-dependent effect; how it was run: as §2
[8] = Inhibition of HBV DNA polymerase; design: species or system Hepatitis B virus
How it was run: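 Endogenous polymerase assay using HBV virions purified from untreated patient serum (>10^7 GE/ml) by ultracentrifugation and a sucrose step gradient. Incubated 1 h at 37°C; [3H]dCMP incorporation counted; IC50 from inhibition curves.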

[9] = Inhibition of duck HBV DNA polymerase; design: species or system Duck hepatitis B virus

Structure (SMILES): Nc1ccn([C@@H]2CS[C@H](CO)O2)c(=O)n1 [LAMIVUDINE]
- CC50 at 72 h [1]: 1200 µM
- EC50 [2]: 0.1 µM
- Activity [3]: tde
- CC50 at 72 h [4]: 1400 µM

Structure (SMILES): Cc1cn([C@@H]2C[C@@H](O)[C@H](CO)O2)c(=O)nc1N
- CC50 at 72 h [1]: > 2000 µM
- EC50 [2]: 0.9 µM
- CC50 at 72 h [4]: > 2000 µM

Structure (SMILES): O=c1nc(NO)ccn1[C@@H]1CS[C@H](CO)O1
- CC50 at 72 h [1]: 1320 µM
- EC50 [2]: 0.51 µM
- Activity [5]: tde
- CC50 at 72 h [4]: 1450 µM

Structure (SMILES): Cc1cn([C@@H]2CC[C@H](CO)O2)c(=O)nc1N
- CC50 at 72 h [1]: 1550 µM
- EC50 [2]: > 50 µM
- CC50 at 72 h [4]: 950 µM

Structure (SMILES): Nc1ccn([C@@H]2CC[C@H](CO)O2)c(=O)n1
- CC50 at 72 h [1]: 85 µM
- EC50 [2]: 0.2 µM
- CC50 [6]: 70 µM
- CC50 at 72 h [4]: 94 µM

Structure (SMILES): Cc1cn([C@@H]2C[C@@H](N=[N+]=[N-])[C@H](CO)O2)c(=O)nc1N
- CC50 at 72 h [1]: 1750 µM
- EC50 [2]: 13 µM
- CC50 at 72 h [4]: 1900 µM

Structure (SMILES): O=c1nc(NO)ccn1[C@@H]1C=C[C@H](CO)O1
- Activity [7]: tde
- CC50 at 72 h [1]: 2500 µM
- EC50 [2]: 0.03 µM
- CC50 at 72 h [4]: 3500 µM

Structure (SMILES): Cc1cn([C@H]2C[C@H](O)[C@@H](CO)O2)c(=O)[nH]c1=O [DOXRIBTIMINE]
- CC50 at 72 h [1]: 2100 µM
- EC50 [2]: 0.3 µM
- CC50 at 72 h [4]: 1760 µM

Structure (SMILES): Cc1cn([C@@H]2C[C@@H](O)[C@H](COP(=O)(O)OP(=O)(O)OP(=O)(O)O)O2)c(=O)[nH]c1=O [TELBIVUDINE 5'TRIPHOSPHATE]
- IC50 [8]: 0.46 µM
- IC50 [9]: 1 µM

Structure (SMILES): Cc1cn([C@@H]2C[C@@H](N=[N+]=[N-])[C@H](COP(=O)(O)OP(=O)(O)OP(=O)(O)O)O2)c(=O)nc1N
- IC50 [8]: 0.85 µM

Structure (SMILES): Cc1cn([C@@H]2CC[C@H](COP(=O)(O)OP(=O)(O)OP(=O)(O)O)O2)c(=O)nc1N
- IC50 [8]: 6.5 µM

Structure (SMILES): O=c1nc(NO)c(F)cn1[C@@H]1C[C@@H](O)[C@H](CO)O1
- CC50 at 72 h [1]: 920 µM
- EC50 [2]: 4.5 µM
- CC50 at 72 h [4]: 1370 µM

Structure (SMILES): O=c1nc(NO)ccn1[C@@H]1CC(F)[C@H](CO)O1 (stereo partly specified)
- CC50 at 72 h [1]: 820 µM
- EC50 [2]: 25 µM
- CC50 at 72 h [4]: 4400 µM

Structure (SMILES): [N-]=[N+]=N[C@@H]1C[C@@H](n2ccc(NO)nc2=O)O[C@H]1CO
- CC50 at 72 h [1]: 1160 µM
- EC50 [2]: 50 µM
- CC50 at 72 h [4]: 2000 µM

Structure (SMILES): Cc1cn([C@@H]2C[C@@H](F)[C@H](COP(=O)(O)OP(=O)(O)OP(=O)(O)O)O2)c(=O)nc1N
- IC50 [8]: 1.9 µM

Structure (SMILES): Cc1cn([C@@H]2C=C[C@H](CO)O2)c(=O)nc1N
- CC50 at 72 h [1]: 1400 µM
- EC50 [2]: > 50 µM
- CC50 at 72 h [4]: 600 µM

Structure (SMILES): Cc1cn([C@@H]2C[C@@H](O)[C@H](CO)O2)c(=O)nc1NO
- CC50 at 72 h [1]: 490 µM
- EC50 [2]: 5.04 µM
- CC50 at 72 h [4]: 600 µM

Structure (SMILES): O=c1nc(NO)ccn1[C@@H]1C[C@@H](O)[C@H](CO)O1
- CC50 at 72 h [1]: 545 µM
- EC50 [2]: 2.38 µM
- CC50 at 72 h [4]: 460 µM

Structure (SMILES): Nc1ccn([C@@H]2C=C[C@H](CO)O2)c(=O)n1
- CC50 [6]: 20 µM

Structure (SMILES): Cc1cn([C@@H]2C[C@@H](F)[C@H](CO)O2)c(=O)nc1N
- CC50 at 72 h [1]: 1800 µM
- EC50 [2]: > 50 µM
- CC50 at 72 h [4]: 1650 µM

Structure (SMILES): Nc1nc(=O)n([C@@H]2CS[C@H](CO)O2)cc1F [EMTRICITABINE]
- CC50 at 72 h [1]: 765 µM
- EC50 [2]: 0.1 µM
- CC50 at 72 h [4]: 845 µM

Structure (SMILES): Cc1cn([C@@H]2C[C@@H](O)[C@H](COP(=O)(O)OP(=O)(O)OP(=O)(O)O)O2)c(=O)nc1NO
- IC50 [8]: 4 µM

Structure (SMILES): O=c1nc(NO)ccn1[C@@H]1C=C[C@H](COP(=O)(O)OP(=O)(O)OP(=O)(O)O)O1
- IC50 [8]: 0.21 µM

Structure (SMILES): O=c1nc(NO)c(F)cn1[C@@H]1CS[C@H](CO)O1
- CC50 at 72 h [1]: 855 µM
- EC50 [2]: 5 µM
- CC50 at 72 h [4]: 770 µM

Structure (SMILES): O=c1nc(NO)ccn1[C@@H]1CC[C@H](COP(=O)(O)OP(=O)(O)OP(=O)(O)O)O1
- IC50 [8]: 0.99 µM

Structure (SMILES): O=c1nc(NO)ccn1[C@@H]1C[C@@H](O)[C@H](COP(=O)(O)OP(=O)(O)OP(=O)(O)O)O1
- IC50 [8]: 6 µM

Structure (SMILES): Cc1cn([C@@H]2C=C[C@H](COP(=O)(O)OP(=O)(O)OP(=O)(O)O)O2)c(=O)nc1N
- IC50 [8]: 6.2 µM

Structure (SMILES): Nc1ccn([C@@H]2CS[C@H](COP(=O)(O)OP(=O)(O)OP(=O)(O)O)O2)c(=O)n1 [LAMIVUDINE TRIPHOSPHATE]
- IC50 [8]: 0.3 µM

Structure (SMILES): O=c1nc(NO)ccn1[C@@H]1CC[C@H](CO)O1
- CC50 at 72 h [1]: 2250 µM
- EC50 [2]: 0.55 µM
- CC50 at 72 h [4]: 1600 µM

Structure (SMILES): Cc1cn([C@@H]2C[C@@H](O)[C@H](COP(=O)(O)OP(=O)(O)OP(=O)(O)O)O2)c(=O)nc1N
- IC50 [8]: 0.9 µM
